Results taken from ChEMBL document CHEMBL4145556, “Carbazole-, Aspidofractinine-, and Aspidocarpamine-Type Alkaloids from Pleiocarpa pycnantha” (J Nat Prod, 2018).

Experiments:
HEK293 = test: Cytotoxicity against HEK293 cells assessed as reduction in cell viability by CMFDA dye based fluorescence assay; details: human
In short: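 Viability of HEK293/NF-κB-luc cells was tracked with 2.5 μM CMFDA loaded 1 h before seeding at 10^4 cells/well. After overnight incubation, samples were added with 20 ng/mL TNF-α for 5 h. Fluorescence was read after lysis. Duplicate wells, three independent experiments.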

[1] = Inhibition of TNFalpha stimulated NF-kappaB (unknown origin) expressed in HEK293 cells after 5 hrs by luciferase reporter gene based luminescence assay; assay type: cell-based; details: Homo sapiens, HEK293, 5 h
In short: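 HEK293/NF-κB-luc cells loaded 1 h with 2.5 μM CMFDA, seeded at 10^4 cells/well and incubated overnight. Samples were added, with TNF-α stimulation at 20 ng/mL for 5 h. After lysis, fluorescence was read, then luciferase luminescence. Luminescence was normalized to each well's fluorescence and IC50 derived. Duplicate wells, three independent experiments.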

SMILES	IC50 [1]	Activity (HEK293)
COC(=O)c1nccc2c1[nH]c1ccccc12	> 50 µM	Non-Toxic
O=c1cc(-c2ccc(Br)cc2)oc2ccccc12	–	Non-Toxic
C/C=C1/C[N@+]2(C)C3Cc4c([nH]c5ccc(O)cc45)[C@@H]2C[C@H]1[C@@H]3CO	> 50 µM	Non-Toxic
C[C@H]1NCCc2c1cc1c([nH]c3ccccc31)c2CO	> 50 µM	Non-Toxic
C=C1C(=O)O[C@@H]2C3O[C@]3(C)CC/C=C(\C)CC[C@@H]12 (stereo partly drawn)	0.4 µM	Non-Toxic

The next lines start with results.

IC50 [1]	SMILES	Activity (HEK293)
9.4 µM	C/C=C1/COC(=O)[C@@H]2[C@H]1C[C@@H]1NCCc3c1n2c1ccccc31	Non-Toxic
8.8 µM	COC(=O)[C@@H]1C[C@@]23CCCN4CC[C@@]5(c6ccccc6N(C)[C@]15CC2)[C@@H]43	Non-Toxic
